Test results published in ChEMBL document CHEMBL4145607, “Tamarixetin Exhibits Anti-inflammatory Activity and Prevents Bacterial Sepsis by Increasing IL-10 Production” (J Nat Prod, 2018).
Active and inactive are the calls of the source.

What was measured:
BMDC = test: Inhibition of LPS-induced immune response in C57BL/6 mouse BMDC assessed as increase in IL10 secretion at 25 uM pretreated for 30 mins followed by LPS-challenge measured after 6 hrs by ELISA; assay type: functional, cell-based
How it was run: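 Bone marrow from 6-week-old female C57BL/6 mice, RBC-lysed, cultured in RPMI-1640/10% FBS with 10 ng·mL−1 rmGM-CSF, 37 °C, 5% CO2; medium refreshed days 3 and 5. DCs pretreated 30 min with compound, then LPS 50 ng·mL−1 for 6 h; supernatant IL-10 by sandwich ELISA; means ± SEM.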

Mus musculus [1] = test: Antiseptic activity in Balb/c mouse model of Escherichia coli K1 infection-induced sepsis assessed as increase in survival rate at 1 mg/kg, ip pretreated for 1 hr followed by Escherichia coli K1 infection measured over 72 hrs relative to control; assay type: functional
How it was run: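 BALB/c mice dosed i.p. 1 h before i.p. E. coli K1 strain RS218 (O18:K1:H7) challenge, 1 × 10^7 CFU per mouse, diluted in LB broth; n = 10; survival monitored over 72 h.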

Mus musculus [2] = test: Antiseptic activity in Balb/c mouse model of Escherichia coli K1 infection-induced sepsis assessed as reduction in bacterial count in lungs at 50 mg/kg, ip pretreated for 1 hr followed by Escherichia coli K1 infection measured after 12 hrs; assay type: functional, organism-based
How it was run: (§1)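 BALB/c mice dosed i.p. 1 h before i.p. E. coli K1 (1 × 10^6 CFU per mouse); killed at 12 h. Lungs and kidneys removed aseptically into 1 mL sterile PBS, homogenised on ice, diluted 1:1000 in PBS, 10 μL plated on LB agar, 24 h at 37 °C, colonies counted.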

Mus musculus [3] = test: Antiseptic activity in Balb/c mouse model of Escherichia coli K1 infection-induced sepsis assessed as reduction in bacterial count in kidneys at 50 mg/kg, ip pretreated for 1 hr followed by Escherichia coli K1 infection measured after 12 hrs; assay type: functional, organism-based; how it was run: as §1
Mus musculus [4] = test: Antiseptic activity in Balb/c mouse model of Escherichia coli K1 infection-induced sepsis assessed as reduction in serum endotoxin level at 50 mg/kg, ip pretreated for 1 hr followed by Escherichia coli K1 infection measured after 12 hrs by chromogenic assay; assay type: functional, organism-based
How it was run: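 BALB/c mice dosed i.p. 1 h before i.p. E. coli K1 (1 × 10^6 CFU per mouse), sera taken at 12 h. Serum diluted 10-fold in endotoxin-free PBS, LAL chromogenic end-point assay; background subtracted, quantified against E. coli endotoxin standard, reported as EU·mL−1.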

O=c1c(O)c(-c2ccc(O)c(O)c2)oc2cc(O)cc(O)c12
inactive: inhibition (BMDC) | Activity (Mus musculus [1]) | Activity (Mus musculus [2]) | Activity (Mus musculus [3]) | Activity (Mus musculus [4])
